Measured values gathered from unrelated publications.
Protocols differ between the studies behind these lines.
Effect on: cell growth or viability

With CCOc1ccccc1-n1c(CN2CCNCC2)nc2ccc(F)cc2c1=O the IC50 was 40 nM (PANC-1; ATP luminescence; 72 h).
O=C(NCc1ccccc1)c1cn(Cc2ccc(C(F)(F)F)cc2)c2ccc(Oc3ccccc3)cc2c1=O has a CC50 of greater than 50000 nM (HCC1419; 72 h).
With CC[C@H](C)[C@@H]([C@@H](CC(=O)N1CCC[C@H]1[C@H](OC)[C@@H](C)C(=O)N[C@H](C)[C@@H](O)c1ccccc1)OC)N(C)C(=O)[C@@H](NC(=O)[C@@H](NC)C(C)C)C(C)C the IC50 was 25.3 nM (L02; CCK-8).
For O=C1c2ccccc2-c2c3c(cc4ccnc1c24)OCO3, the IC50 was 7900 nM (MOLT-3; XTT; 75 h).
CC[C@@]1(O)C(=O)OCc2c1cc1n(c2=O)Cc2cc3ccccc3nc2-1 has an IC50 of 157 nM (PANC-1; SRB; 48 h).
With N.N.[Cl][Pt][Cl] the IC50 was 780 nM (REH; ATP luminescence; 72 h).
Cc1ncsc1-c1ccc([C@H](C)NC(=O)[C@@H]2C[C@@H](O)CN2C(=O)[C@@H](c2cc(N3CCC(CN4CCC(OC5CC(Oc6cc(N7C8CCC7CN(c7cc(-c9ccccc9O)nnc7N)C8)ccn6)C5)CC4)CC3)no2)C(C)C)cc1 (some centres unmarked) gave an IC50 of 20.3 nM (NCI-H1944; ATP luminescence; 7 days).
With COc1cnc(OC)n2nc(NS(=O)(=O)c3c(OCC(F)F)cccc3C(F)(F)F)nc12 the inhibition was 0% (L02; CCK-8; 1.56 µM; 72 h).
